In general, pIC50 refers to the IC50 on a negative log10 scale, so that one unit is a factor of ten. Lower therefore signals a high IC50.

The target in assay [1] is T1, Integrin alpha-IIb/beta-3 (Homo sapiens, UniProt P05106+P08514). Kind of assay: Inhibition of Fibrinogen binding to Fibrinogen receptor. The format is protein-complex assay. In outline: (§1)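 Solid-phase ELISA: human fibrinogen (10 µg/mL) coated, BSA-blocked; samples plus purified human platelet GPIIbIIIa (40 µg/mL) incubated 1 h at room temperature. Bound receptor detected with anti-GPIIbIIIa antibody AP3 (1 µg/mL, 1 h), then goat anti-mouse HRP (1 h); OPD/H2O2 at pH 5, stopped with H2SO4, absorbance 492-405 nm. IC50 from four-parameter fit; n ≥ 3.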
T1 sequence (P05106 27-788 limits assumed): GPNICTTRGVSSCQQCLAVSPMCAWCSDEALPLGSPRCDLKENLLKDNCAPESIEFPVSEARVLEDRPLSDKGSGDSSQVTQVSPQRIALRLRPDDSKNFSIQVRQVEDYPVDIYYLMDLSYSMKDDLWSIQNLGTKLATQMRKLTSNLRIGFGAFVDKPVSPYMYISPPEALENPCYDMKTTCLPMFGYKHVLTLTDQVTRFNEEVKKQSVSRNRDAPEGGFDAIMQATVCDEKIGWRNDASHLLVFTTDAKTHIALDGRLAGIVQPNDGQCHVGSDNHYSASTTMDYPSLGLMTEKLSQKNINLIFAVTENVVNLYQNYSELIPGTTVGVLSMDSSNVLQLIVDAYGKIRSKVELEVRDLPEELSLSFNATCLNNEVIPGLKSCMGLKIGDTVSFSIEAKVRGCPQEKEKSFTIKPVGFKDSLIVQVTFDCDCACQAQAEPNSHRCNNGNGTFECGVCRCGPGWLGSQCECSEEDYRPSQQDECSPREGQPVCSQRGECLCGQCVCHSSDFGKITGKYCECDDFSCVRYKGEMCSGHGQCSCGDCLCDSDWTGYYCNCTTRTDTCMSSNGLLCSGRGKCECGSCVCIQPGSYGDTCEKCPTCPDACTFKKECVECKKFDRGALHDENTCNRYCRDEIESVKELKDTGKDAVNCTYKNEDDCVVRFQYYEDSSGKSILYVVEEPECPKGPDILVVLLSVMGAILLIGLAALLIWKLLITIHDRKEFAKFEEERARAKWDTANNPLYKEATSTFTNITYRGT
T1 sequence (P08514 32-887 limits assumed): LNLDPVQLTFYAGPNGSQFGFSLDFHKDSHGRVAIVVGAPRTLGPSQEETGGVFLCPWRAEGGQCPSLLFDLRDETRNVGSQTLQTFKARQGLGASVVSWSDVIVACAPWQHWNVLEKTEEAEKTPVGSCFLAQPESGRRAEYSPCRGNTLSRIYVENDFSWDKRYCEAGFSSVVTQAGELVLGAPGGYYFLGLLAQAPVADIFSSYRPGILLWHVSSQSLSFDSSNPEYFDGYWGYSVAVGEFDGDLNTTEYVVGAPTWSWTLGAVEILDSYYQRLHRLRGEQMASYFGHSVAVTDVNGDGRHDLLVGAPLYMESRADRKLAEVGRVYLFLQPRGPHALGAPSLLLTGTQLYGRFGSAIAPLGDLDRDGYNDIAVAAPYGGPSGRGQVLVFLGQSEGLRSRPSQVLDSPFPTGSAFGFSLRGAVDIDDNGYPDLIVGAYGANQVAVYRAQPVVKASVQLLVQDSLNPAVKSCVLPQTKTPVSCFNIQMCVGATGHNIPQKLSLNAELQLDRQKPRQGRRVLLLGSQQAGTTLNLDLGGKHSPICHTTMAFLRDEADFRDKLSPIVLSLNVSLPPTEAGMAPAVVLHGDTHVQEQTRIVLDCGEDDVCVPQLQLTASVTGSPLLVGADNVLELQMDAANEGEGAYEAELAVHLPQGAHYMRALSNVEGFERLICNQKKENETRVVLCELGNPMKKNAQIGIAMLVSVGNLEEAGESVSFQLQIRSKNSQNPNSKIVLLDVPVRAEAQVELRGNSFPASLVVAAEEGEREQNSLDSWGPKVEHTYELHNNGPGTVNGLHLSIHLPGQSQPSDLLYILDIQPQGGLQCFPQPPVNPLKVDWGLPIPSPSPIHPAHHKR
T1 sequence (P08514 891-1039 limits assumed): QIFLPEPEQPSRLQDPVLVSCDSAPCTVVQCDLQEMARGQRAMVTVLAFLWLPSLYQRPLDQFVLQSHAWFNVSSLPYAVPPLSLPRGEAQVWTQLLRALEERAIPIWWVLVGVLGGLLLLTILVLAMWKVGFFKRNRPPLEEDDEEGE

In assay [2] the target is T1, Integrin alpha-IIb/beta-3. As to the kind of experiment: The compound was tested for the inhibition of fibrinogen receptor. The format is protein-complex assay. The gist of the method:
as §1

pIC50: −log10 of the molar value. *1 amine or outer side, *2 acyl side, *3 side chain or, on linkers, in order; H or OH if unused. Where a SMILES comes first, the peptide text is derived from it. Bridges are numbered along the chain shown (N, C = ends). [ ]: non-standard residue; d: D form. Cys(O)(CH2CO) = O=C([C@H](C[S+]([O-])CC(=O)[*:3])N[*:1])[*:2]

On to `N=C(N)NCCC[C@@H]1NC(=O)[C@H](Cc2ccccc2)NC(=O)C[S+]([O-])C[C@@H](C(=O)O)NC(=O)[C@H](CC(=O)O)NC(=O)CNC1=O` (some centres undefined), for which the results for the pIC50 in assay [1] and in assay [2] were 7.80 and 8.18, respectively.
For `N=C(N)NCCC[C@@H]1NC(=O)[C@@H](Cc2ccccc2)NC(=O)C[S+]([O-])C[C@@H](C(=O)O)NC(=O)[C@H](CC(=O)O)NC(=O)CNC1=O` (some centres undefined), the pIC50 was 7.48 in assay [1] and 8.25 in assay [2].
The matching figures for `N=C(N)NCCC[C@@H]1NC(=O)[C@H](CCCCN)NC(=O)C[S+]([O-])C[C@@H](C(=O)O)NC(=O)[C@H](CC(=O)O)NC(=O)CNC1=O` (some centres undefined) (KRGD[Cys(O)(CH2CO)]-OH; lactam N-5): 7.85 and 8.59.
For `CC(C)C[C@@H]1NC(=O)C[S+]([O-])C[C@@H](C(=O)O)NC(=O)[C@H](CC(=O)O)NC(=O)CNC(=O)[C@H](CCCN=C(N)N)NC1=O` (some centres undefined) (LRGD[Cys(O)(CH2CO)]-OH; lactam N-5) the same measures were 7.60 and 8.41.
For `N=C(N)NCCC[C@@H]1NC(=O)[C@H](CO)NC(=O)C[S+]([O-])C[C@@H](C(=O)O)NC(=O)[C@H](CC(=O)O)NC(=O)CNC1=O` (some centres undefined) (SRGD[Cys(O)(CH2CO)]-OH; lactam N-5) the same measures were 7.30 and 8.10.
Turning to `N=C(N)NCCC[C@@H]1NC(=O)CNC(=O)C(c2ccc(-c3ccccc3)cc2)SC[C@@H](C(=O)O)NC(=O)[C@H](CC(=O)O)NC(=O)CNC1=O` (stereo in doubt; 19B), the pIC50 in assay [2] is 8.46.
The same measure, in the same setting: next, `N=C(N)NCCC[C@@H]1NC(=O)CNC(=O)C(c2ccccc2C(F)(F)F)SC[C@@H](C(=O)O)NC(=O)[C@H](CC(=O)O)NC(=O)CNC1=O` (stereo in doubt; 20A): 7.64.
On the same count and under the same terms, in the case of `N=C(N)NCCC[C@@H]1NC(=O)CNC(=O)C(c2ccccc2C(F)(F)F)SC[C@@H](C(=O)O)NC(=O)[C@H](CC(=O)O)NC(=O)CNC1=O` (stereo in doubt; 20B) it was 8.57; in that of `N=C(N)NCCC[C@@H]1NC(=O)CNC(=O)C(c2ccc3ccccc3c2)SC[C@@H](C(=O)O)NC(=O)[C@H](CC(=O)O)NC(=O)CNC1=O` (stereo in doubt; 21A), 7.94.
Still for that read-out and setting: in the case of `N=C(N)NCCC[C@@H]1NC(=O)CNC(=O)C(c2ccc3ccccc3c2)SC[C@@H](C(=O)O)NC(=O)[C@H](CC(=O)O)NC(=O)CNC1=O` (stereo in doubt; 21B) it was 8.55; in that of `N=C(N)NCCC[C@@H]1NC(=O)CNC(=O)C(c2ccc(C(F)(F)F)cc2)SC[C@@H](C(=O)O)NC(=O)[C@H](CC(=O)O)NC(=O)CNC1=O` (stereo in doubt; 22A), 6.74.
As to `N=C(N)NCCC[C@@H]1NC(=O)CNC(=O)C(c2ccc(C(F)(F)F)cc2)SC[C@@H](C(=O)O)NC(=O)[C@H](CC(=O)O)NC(=O)CNC1=O` (stereo in doubt; 22B), the pIC50 in assay [2] was 8.40.
Same read-out and setting: in the case of `CCCC1SC[C@@H](C(=O)O)NC(=O)[C@H](CC(=O)O)NC(=O)CNC(=O)[C@H](CCCNC(=N)N)NC(=O)CNC1=O` (stereo in doubt; 23A) it was 7.68.
Turning to `CCCC1SC[C@@H](C(=O)O)NC(=O)[C@H](CC(=O)O)NC(=O)CNC(=O)[C@H](CCCNC(=N)N)NC(=O)CNC1=O` (stereo in doubt; 23B), the pIC50 in assay [2] is 8.27.
Still for that read-out and setting: in the case of `N=C(N)NCCC[C@@H]1NC(=O)CNC(=O)C(c2cccc(C(F)(F)F)c2)SC[C@@H](C(=O)O)NC(=O)[C@H](CC(=O)O)NC(=O)CNC1=O` (stereo in doubt; 24A) it was 7.46.
On the same count and under the same terms, in the case of `N=C(N)NCCC[C@@H]1NC(=O)CNC(=O)C(c2cccc(C(F)(F)F)c2)SC[C@@H](C(=O)O)NC(=O)[C@H](CC(=O)O)NC(=O)CNC1=O` (stereo in doubt; 24B) it was 8.24; in that of `CCC1SC[C@@H](C(=O)O)NC(=O)[C@H](CC(=O)O)NC(=O)CNC(=O)[C@H](CCCN=C(N)N)NC(=O)CNC1=O` (stereo in doubt; 25A), 7.70.
`CCC1SC[C@@H](C(=O)O)NC(=O)[C@H](CC(=O)O)NC(=O)CNC(=O)[C@H](CCCN=C(N)N)NC(=O)CNC1=O` (stereo in doubt; 25B) showed a pIC50 in assay [2] of 8.22.
In assay [2], `N=C(N)NCCC[C@@H]1NC(=O)CNC(=O)C[S+]([O-])C[C@@H](C(=O)O)NC(=O)[C@H](CC(=O)O)NC(=O)CNC1=O` (stereo in doubt; 66A) showed a negative-log IC50 (pIC50) of 8.85.
The same measure, in the same setting: in the case of `N=C(N)NCCC[C@@H]1NC(=O)CNC(=O)C[S+]([O-])C[C@@H](C(=O)O)NC(=O)[C@H](CC(=O)O)NC(=O)CNC1=O` (stereo in doubt; 66B) it was 7.60.
Still for that read-out and setting: next, `N=C(N)NCCC[C@@H]1NC(=O)[C@H](CC(N)=O)NC(=O)C[S+]([O-])C[C@@H](C(=O)O)NC(=O)[C@H](CC(=O)O)NC(=O)CNC1=O` (stereo in doubt; 67A): 8.22; `N=C(N)NCCC[C@@H]1NC(=O)[C@H](CC(N)=O)NC(=O)C[S+]([O-])C[C@@H](C(=O)O)NC(=O)[C@H](CC(=O)O)NC(=O)CNC1=O` (stereo in doubt; 67B): 8.28; `C[C@@H]1NC(=O)C[S+]([O-])C[C@@H](C(=O)O)NC(=O)[C@H](CC(=O)O)NC(=O)CNC(=O)[C@H](CCCN=C(N)N)NC1=O` (stereo in doubt; 68A): 8.80.
In turn, `C[C@@H]1NC(=O)C[S+]([O-])C[C@@H](C(=O)O)NC(=O)[C@H](CC(=O)O)NC(=O)CNC(=O)[C@H](CCCN=C(N)N)NC1=O` (stereo in doubt; 68B) gave a pIC50 in assay [2] of 8.33.
`N=C(N)NCCC[C@@H]1NC(=O)[C@@H](Cc2ccc(O)cc2)NC(=O)C[S+]([O-])C[C@@H](C(=O)O)NC(=O)[C@H](CC(=O)O)NC(=O)CNC1=O` (stereo in doubt; 69A) had a pIC50 in assay [2] of 8.14.
On the same count and under the same terms, in the case of `N=C(N)NCCC[C@@H]1NC(=O)[C@@H](Cc2ccc(O)cc2)NC(=O)C[S+]([O-])C[C@@H](C(=O)O)NC(=O)[C@H](CC(=O)O)NC(=O)CNC1=O` (stereo in doubt; 69B) it was 7.40; in that of `N=C(N)NCCC[C@@H]1NC(=O)[C@H](Cc2ccc(O)cc2)NC(=O)C[S+]([O-])C[C@@H](C(=O)O)NC(=O)[C@H](CC(=O)O)NC(=O)CNC1=O` (stereo in doubt; 70A), 8.82; in that of `N=C(N)NCCC[C@@H]1NC(=O)[C@H](Cc2ccc(O)cc2)NC(=O)C[S+]([O-])C[C@@H](C(=O)O)NC(=O)[C@H](CC(=O)O)NC(=O)CNC1=O` (stereo in doubt; 70B), 8.32.
In assay [2], `C[C@@H](O)[C@@H]1NC(=O)C[S+]([O-])C[C@@H](C(=O)O)NC(=O)[C@H](CC(=O)O)NC(=O)CNC(=O)[C@H](CCCN=C(N)N)NC1=O` (stereo in doubt; 71A) gave a pIC50 of 8.74.
Still for that read-out and setting: in the case of `C[C@@H](O)[C@@H]1NC(=O)C[S+]([O-])C[C@@H](C(=O)O)NC(=O)[C@H](CC(=O)O)NC(=O)CNC(=O)[C@H](CCCN=C(N)N)NC1=O` (stereo in doubt; 71B) it was 8.00; in that of `N=C(N)NCCC[C@@H]1NC(=O)[C@H](CCC(=O)O)NC(=O)C[S+]([O-])C[C@@H](C(=O)O)NC(=O)[C@H](CC(=O)O)NC(=O)CNC1=O` (stereo in doubt; 73A), 8.33.
Still for that read-out and setting: in the case of `N=C(N)NCCC[C@@H]1NC(=O)[C@H](CCC(=O)O)NC(=O)C[S+]([O-])C[C@@H](C(=O)O)NC(=O)[C@H](CC(=O)O)NC(=O)CNC1=O` (stereo in doubt; 73B) it was 7.17.
Same read-out and setting: next, `C[C@@H]1NC(=O)CSC[C@@H](C(=O)O)NC(=O)[C@H](CC(=O)O)NC(=O)CNC(=O)[C@H](CCCNC(=N)N)NC1=O` ({CH2CO}-ARGDC-OH; thioether N-5): 8.60; `N=C(N)NCCC[C@@H]1NC(=O)CNC(=O)CSC[C@@H](C(N)=O)NC(=O)[C@H](CC(=O)O)NC(=O)CNC1=O` ({CH2CO}-GRGDC-NH2; thioether N-5): 7.92; `N=C(N)NCCC[C@@H]1NC(=O)CNC(=O)CSC[C@@H](C(=O)O)NC(=O)[C@H](CC(=O)O)NC(=O)CNC1=O` ({CH2CO}-GRGDC-OH; thioether N-5): 8.38.
Compound `N=C(N)NCCC[C@@H]1NC(=O)[C@H](CC(N)=O)NC(=O)CSC[C@@H](C(=O)O)NC(=O)[C@H](CC(=O)O)NC(=O)CNC1=O` ({CH2CO}-NRGDC-OH; thioether N-5) gave a pIC50 in assay [2] of 8.57.
On the same count and under the same terms, next, `N=C(N)NCCC[C@@H]1NC(=O)[C@@H]2CCCN2C(=O)CSC[C@@H](C(=O)O)NC(=O)[C@H](CC(=O)O)NC(=O)CNC1=O` ({CH2CO}-PRGDC-OH; thioether N-5): 9.00.
Same read-out and setting: in the case of `N=C(N)NCCC[C@@H]1NC(=O)CSC[C@@H](C(=O)O)NC(=O)[C@H](CC(=O)O)NC(=O)CNC1=O` ({CH2CO}-RGDC-OH; thioether N-4) it was 6.88; in that of `N=C(N)NCCC[C@@H]1NC(=O)[C@H](Cc2ccc(O)cc2)NC(=O)CSC[C@@H](C(N)=O)NC(=O)[C@H](CC(=O)O)NC(=O)CNC1=O` ({CH2CO}-YRGDC-NH2; thioether N-5), 8.60.
The same measure, in the same setting: next, `N=C(N)NCCC[C@@H]1NC(=O)[C@H](Cc2ccc(O)cc2)NC(=O)CSC[C@@H](C(=O)O)NC(=O)[C@H](CC(=O)O)NC(=O)CNC1=O` ({CH2CO}-YRGDC-OH; thioether N-5): 8.82; `C[C@H]1NC(=O)CSC[C@@H](C(=O)O)NC(=O)[C@H](CC(=O)O)NC(=O)CNC(=O)[C@H](CCCNC(=N)N)NC1=O` ({CH2CO}-[dA]RGDC-OH; thioether N-5): 8.02.
In assay [2], `N=C(N)NCCC[C@@H]1NC(=O)[C@@H](CC(N)=O)NC(=O)CSC[C@@H](C(=O)O)NC(=O)[C@H](CC(=O)O)NC(=O)CNC1=O` ({CH2CO}-[dN]RGDC-OH; thioether N-5) gave a pIC50 of 7.46.
On the same count and under the same terms, next, `N=C(N)NCCC[C@@H]1NC(=O)[C@H]2CCCN2C(=O)CSC[C@@H](C(=O)O)NC(=O)[C@H](CC(=O)O)NC(=O)CNC1=O` ({CH2CO}-[dP]RGDC-OH; thioether N-5): 7.94; `N=C(N)NCCC[C@@H]1NC(=O)[C@@H](Cc2ccc(O)cc2)NC(=O)CSC[C@@H](C(=O)O)NC(=O)[C@H](CC(=O)O)NC(=O)CNC1=O` ({CH2CO}-[dY]RGDC-OH; thioether N-5): 7.70.

For the origin of these results see ChEMBL document CHEMBL1126061, “Cyclic RGD peptide analogues as antiplatelet antithrombotics” (J Med Chem, 1992).
